Source: the array DNA melting data of Ke et al. (doi:10.1101/2024.01.08.574731)

Legend:
[1] = melting temperature; fluorescence melt of hairpins on a sequencing array, two-state fit, raised by 9.35 °C to match UV melts; conditions: sodium 0.088 M
Method in brief: (§1)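 With Cy3 and quencher oligos annealed, library hairpins on a sequenced MiSeq flow cell were imaged for Cy3 fluorescence in 50 mM Na-HEPES pH 8.0, 25 mM NaCl, in 2.5 °C steps up to 60 °C. Melting temperature and folding enthalpy were derived from bootstrapped two-state fits of signals normalised to pre-quench Cy3 and to control constructs. Four replicates were combined by inverse variance, with fitted temperatures raised by 9.35 °C to match UV melts.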

[2] = folding enthalpy; higher = less favourable; fluorescence melt of hairpins on a sequencing array, two-state fit; conditions: sodium 0.088 M
Method in brief: as §1

Sequence | Tm [1] | folding enthalpy [2]
CGTAGCCGGAAACGGACG (((..(((....)))))) | 31.7 °C | -8.93 kcal/mol
CGTAGTCGGAAACGAACG (((..(((....)))))) | 21.6 °C | -4.62 kcal/mol
CGTATCGGAAACGAACG (((.(((....)))))) | 36.2 °C | -24.5 kcal/mol
CGTATTCGGAAACGAACG (((..(((....)))))) | 28.4 °C | -17.2 kcal/mol
CGTCCCGGAAACGGCACG (((.(((....))).))) | 39.9 °C | -23.7 kcal/mol
CGTCCGGAAACGGTTACG ((((((....)))..))) | 39.3 °C | -13.9 kcal/mol
CGTGACGGAAACGTACG (((.(((....)))))) | 42.5 °C | -25.3 kcal/mol
CGTGCACGGAAACGTACG (((..(((....)))))) | 33.2 °C | -8.88 kcal/mol
CGTGCCGGAAACGGACG (((.(((....)))))) | 48.7 °C | -22 kcal/mol
CGTGCGGAAACGCACACG ((((((....)))..))) | 43.9 °C | -8.09 kcal/mol
CGTGGGAAACCACG (((((....))))) | 58 °C | -34.5 kcal/mol
CGTGTGAAAACACG (((((....))))) | 58.6 °C | -29.3 kcal/mol
CGTTACCGGAAACGGACG (((..(((....)))))) | 36.9 °C | -17 kcal/mol
CGTTCCCGGAAACGGACG (((..(((....)))))) | 35.3 °C | -21.6 kcal/mol
CGTTCGGAAACGACAACG ((((((....)))..))) | 34.4 °C | -15.2 kcal/mol
CGTTCGGAAACGACACG ((((((....))).))) | 39.3 °C | -26.9 kcal/mol
CGTTCGGAAACGATAACG ((((((....)))..))) | 36.1 °C | -30.6 kcal/mol
CGTTCGGAAACGATGACG ((((((....)))..))) | 39 °C | -20 kcal/mol
CGTTGTCGGAAACGAACG (((..(((....)))))) | 35.1 °C | -11.6 kcal/mol
CGTTTCGGAAACGAACG (((.(((....)))))) | 44.9 °C | -26.3 kcal/mol
CGTTTGAAAAAACG (((((....))))) | 47.3 °C | -21.2 kcal/mol
CTAACGAAAGTTAG (((((....))))) | 49.4 °C | -23.9 kcal/mol
CTACCGAAAGGTAG (((((....))))) | 57.9 °C | -23.2 kcal/mol
CTATGGAAACATAG (((((....))))) | 36.9 °C | -15.7 kcal/mol

Sequence | Tm [1] | folding enthalpy [2]
CTATTGAAAAATAG (((((....))))) | 23.4 °C | -8.21 kcal/mol
CTCAAGAAATTGAG (((((....))))) | 33.8 °C | -12.8 kcal/mol
CTCATGAAAATGAG (((((....))))) | 44.8 °C | -21.3 kcal/mol
CTCCAGAAATGGAG (((((....))))) | 44.9 °C | -18.9 kcal/mol
CTGCAGAAATGCAG (((((....))))) | 53.4 °C | -21 kcal/mol
CTGCTGAAAAGCAG (((((....))))) | 58.9 °C | -22.2 kcal/mol
CTGGAGAAATCCAG (((((....))))) | 43.6 °C | -27.1 kcal/mol
CTGGGGAAACCCAG (((((....))))) | 53.5 °C | -25.4 kcal/mol
CTGTCGAAAGACAG (((((....))))) | 67.5 °C | -21.3 kcal/mol
CTTCTGAAAAGAAG (((((....))))) | 43.3 °C | -14.7 kcal/mol
CTTGCGAAAGCAAG (((((....))))) | 58.8 °C | -16.9 kcal/mol
GAAAAACCGAAAGGTTTC (((..(((....)))))) | 34.8 °C | -12.4 kcal/mol
GAAAAACGAAAGTTGTTC (((.(((....))).))) | 33.6 °C | -19.6 kcal/mol
GAAAACCGAAAGGTATTC (((.(((....))).))) | 37.5 °C | -23.5 kcal/mol
GAAAACGAAAGTTCGTTC ((((((....)))..))) | 25.1 °C | -10.8 kcal/mol
GAAAACGAAAGTTTTC ((((((....)))))) | 55 °C | -37.9 kcal/mol
GAAAACGAAAGTTTTTC ((((((....))).))) | 42.1 °C | -17.8 kcal/mol
GAAAAGACGAAAGTCTTC (((..(((....)))))) | 35.6 °C | -11.8 kcal/mol
GAAAAGCGAAAGCTATTC (((.(((....))).))) | 36.4 °C | -19.5 kcal/mol
GAAAAGCGAAAGCTTTC (((.(((....)))))) | 43.5 °C | -14.2 kcal/mol
GAAACCGAAAGGTAATTC ((((((....)))..))) | 27.9 °C | -9.6 kcal/mol
GAAACCGAAAGGTTATTC ((((((....)))..))) | 29.6 °C | -12.4 kcal/mol
GAAACGCGAAAGCGATTC (((.(((....))).))) | 50.8 °C | -28.3 kcal/mol
GAAACGGGAAACCGTTCC (.(((((....))))).) | 39.4 °C | -14.6 kcal/mol

Sequence | Tm [1] | folding enthalpy [2]
GAAACTGGAAACAGTTCC (.(((((....))))).) | 35.2 °C | -19.3 kcal/mol
GAAACTGGAAACGGTTTC (((((.(....).))))) | 44.5 °C | -34.5 kcal/mol
GAAAGCGAAAGCTATTC ((((((....))).))) | 30.4 °C | -12 kcal/mol
GAAAGCGAAAGCTGATTC ((((((....)))..))) | 42 °C | -19.2 kcal/mol
GAAAGCGAAAGCTTTTC ((((((....))).))) | 47.1 °C | -12.9 kcal/mol
GAAAGGGGAAACTCTTTC (((((.(....).))))) | 36.3 °C | -25 kcal/mol
GAAATACGAAAGTAGTTC (((.(((....))).))) | 42.1 °C | -26.7 kcal/mol
GAAATCCGAAAGGAGTTC (((.(((....))).))) | 49.4 °C | -31.9 kcal/mol
GAAATGCGAAAGCAGTTC (((.(((....))).))) | 52.4 °C | -33.5 kcal/mol
GAAATGGAAACATTTC ((((((....)))))) | 46.7 °C | -30.2 kcal/mol
GAAATGGGAAACCGTTTC ((((.((....)).)))) | 43.6 °C | -33.4 kcal/mol
GAAATTGCGAAAGCATTC (((..(((....)))))) | 23.4 °C | -6.33 kcal/mol
GAAATTGGAAACAGTTTC ((((.((....)).)))) | 34.2 °C | -26.4 kcal/mol
GAACACCGAAAGGTCTTC (((.(((....))).))) | 35.2 °C | -15.2 kcal/mol
GAACACCGAAAGGTTTC (((.(((....)))))) | 37.4 °C | -20.5 kcal/mol
GAACACCGAAAGGTTTTC (((.(((....))).))) | 38 °C | -25.1 kcal/mol
GAACACGAAAGTGCTTC ((((((....))).))) | 41.9 °C | -20.2 kcal/mol
GAACAGAAATGTTC (((((....))))) | 41.4 °C | -18.1 kcal/mol
GAACAGACGAAAGTCTTC (((..(((....)))))) | 25.6 °C | -9.42 kcal/mol
GAACAGCGAAAGCTCTTC (((.(((....))).))) | 34.3 °C | -14.5 kcal/mol
GAACAGCGAAAGCTTTC (((.(((....)))))) | 33.6 °C | -12.4 kcal/mol
GAACAGCGAAAGCTTTTC (((.(((....))).))) | 37.8 °C | -19.9 kcal/mol
GAACATGCGAAAGCATTC (((..(((....)))))) | 26.6 °C | -11 kcal/mol
GAACATGGAAACATGCTC ((.((((....)))).)) | 35.3 °C | -26.5 kcal/mol

Sequence | Tm [1] | folding enthalpy [2]
GAACCACGAAAGTGTTC (((.(((....)))))) | 43.9 °C | -13.8 kcal/mol
GAACCAGGAAACCGGTTC (((((.(....).))))) | 45.1 °C | -36.3 kcal/mol
GAACCCCGAAAGGGTTC (((.(((....)))))) | 58.9 °C | -30.9 kcal/mol
GAACCCGAAAGGGGCTTC ((((((....)))..))) | 51 °C | -20 kcal/mol
GAACCCGAAAGGGTGTTC ((((((....)))..))) | 47.8 °C | -11.6 kcal/mol
GAACCGAAAGGTTC (((((....))))) | 67.7 °C | -25.6 kcal/mol
GAACCGCGAAAGCGTTTC (((.(((....))).))) | 42.3 °C | -20.5 kcal/mol
GAACCGGGAAACCAGTTC ((((.((....)).)))) | 36.5 °C | -26.2 kcal/mol
GAACCTGAAAAGGTTC ((((((....)))))) | 60.6 °C | -31.8 kcal/mol
GAACCTGGAAACAGATTC (((.(((....))).))) | 31.9 °C | -17.9 kcal/mol
GAACGACGAAAGTCTTTC (((.(((....))).))) | 39.3 °C | -24.4 kcal/mol
GAACGCCGAAAGGCCTTC (((.(((....))).))) | 34.5 °C | -13.1 kcal/mol
GAACGCGAAAGCGACTTC ((((((....)))..))) | 46.1 °C | -13.8 kcal/mol
GAACGCGAAAGCGCATTC ((((((....)))..))) | 25.9 °C | -7.58 kcal/mol
GAACGCGAAAGCGCCTTC ((((((....)))..))) | 35.8 °C | -11.1 kcal/mol
GAACGCGAAAGCGCTTC ((((((....))).))) | 48.6 °C | -14.3 kcal/mol
GAACGCGAAAGCGGTTTC ((((((....)))..))) | 41.9 °C | -10.8 kcal/mol
GAACGGCGAAAGCCCTTC (((.(((....))).))) | 32.8 °C | -12.4 kcal/mol
GAACGGCGAAAGCCTTC (((.(((....)))))) | 39.3 °C | -12.4 kcal/mol
GAACGGGAAACCGTTC ((((((....)))))) | 62.8 °C | -37.1 kcal/mol
GAACGGGGAAACCCGTCC (.(((((....))))).) | 42.5 °C | -11.7 kcal/mol
